The values below come from ChEMBL document CHEMBL4257549, “Design, synthesis and biological evaluation of benzimidazole-rhodanine conjugates as potent topoisomerase II inhibitors” (Medchemcomm, 2018).

The source made the active and inactive calls. No cut-off for these calls is given here.

Assay [1] is filed under the species Homo sapiens. Nature of the assay: Inhibition of human topoisomerase 2-mediated pBR322 DNA relaxation at 20 uM after 30 mins by agarose gel electrophoresis.
Assay [2] concerns HeLa. Nature of the assay: Cytotoxicity against human HeLa cells after 48 hrs by MTT assay. Format: functional, cell-based. An outline of the steps: (§1)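 Cells seeded at 5000 per well, left overnight, then exposed to compound at 0–50 μM for 48 h. MTT (20 μL of 2.5 mg mL−1) added for a further 4 h at 37 °C, formazan dissolved in DMSO, absorbance read at 570 nm. Quadruplicate wells, N > 2 determinations, mean IC50 taken as the concentration reducing cell number to 50%.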
In general terms: Formazan colour is commonly taken as a measure of viable cells.

In assay [3] the test system is A549. Nature of the assay: Cytotoxicity against human A549 cells after 48 hrs by MTT assay. Format: functional, cell-based. The conditions noted are these: A549, 48 h. An outline of the steps:
as §1

The subject of assay [4] is HL-60. The experiment in a line: Cytotoxicity against human HL60 cells after 48 hrs by MTT assay. The format is functional, cell-based. The conditions noted are these: HL-60, 48 h. An outline of the steps: as §1
In assay [5] the test system is PC-3. The experiment in a line: Cytotoxicity against human PC3 cells after 48 hrs by MTT assay. The format is functional, cell-based. The conditions noted are these: PC-3, 48 h. In a few lines:
as §1

For assay [6], the species on record is Homo sapiens. Nature of the assay: Poison activity at human topoisomerase 2 assessed as transformation of supercoiled pBR322 DNA to linear pBR322 DNA at 100 uM after 6 mins by agarose gel electrophoresis.
The species entered for assay [7] is Homo sapiens. The experiment in a line: Inhibition of human topoisomerase 2-mediated pBR322 DNA relaxation at 100 uM after 30 mins by agarose gel electrophoresis.
For assay [8], the system named is MDA-MB-231. The experiment in a line: Cytotoxicity against human MDA-MB-231 cells after 48 hrs by MTT assay. The conditions noted are these: MDA-MB-231, 48 h. Format: functional, cell-based. An outline of the steps: as §1
For assay [9], the system named is Raji. Nature of the assay: Cytotoxicity against human Raji cells after 48 hrs by MTT assay. The format is functional, cell-based. An outline of the steps: as §1
For assay [10], the species on record is Homo sapiens. The experiment in a line: Poison activity at human topoisomerase 2 assessed as […] at 50 uM after 6 mins by agarose gel electrophoresis.
Assay [11] concerns the target T1, DNA topoisomerase 1 (Homo sapiens) (UniProt P11387).
T1 sequence (whole entry): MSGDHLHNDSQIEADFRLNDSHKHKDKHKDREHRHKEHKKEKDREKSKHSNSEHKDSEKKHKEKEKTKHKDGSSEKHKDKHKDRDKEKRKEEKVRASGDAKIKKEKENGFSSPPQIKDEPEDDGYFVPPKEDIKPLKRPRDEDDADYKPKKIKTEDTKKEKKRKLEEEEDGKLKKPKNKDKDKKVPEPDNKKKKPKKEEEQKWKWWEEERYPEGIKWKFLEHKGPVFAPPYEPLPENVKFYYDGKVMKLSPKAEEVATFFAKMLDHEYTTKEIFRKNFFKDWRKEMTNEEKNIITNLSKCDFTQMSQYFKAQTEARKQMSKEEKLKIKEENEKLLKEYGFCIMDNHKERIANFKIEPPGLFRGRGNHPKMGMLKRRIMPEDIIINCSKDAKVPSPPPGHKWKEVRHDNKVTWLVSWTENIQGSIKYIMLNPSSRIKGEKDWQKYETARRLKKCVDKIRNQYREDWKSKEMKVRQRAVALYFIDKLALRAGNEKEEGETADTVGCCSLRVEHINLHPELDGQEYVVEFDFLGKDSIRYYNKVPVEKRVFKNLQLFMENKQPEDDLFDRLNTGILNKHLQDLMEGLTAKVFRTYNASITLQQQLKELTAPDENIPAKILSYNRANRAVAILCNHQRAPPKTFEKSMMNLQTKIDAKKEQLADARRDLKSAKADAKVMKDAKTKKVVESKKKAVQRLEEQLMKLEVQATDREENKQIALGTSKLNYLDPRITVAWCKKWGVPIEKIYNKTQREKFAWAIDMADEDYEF
The experiment in a line: Inhibition of topoisomerase 1 (unknown origin)-mediated pBR322 DNA relaxation at 50 uM after 30 mins by agarose gel electrophoresis. An outline of the steps:
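Topo I relaxation of pBR322 with compound at 30 min, 37 °C, camptothecin positive control. Stopped with SDS/bromophenol blue/glycerol dye, run on 1% agarose in TAE for 1.5 h, Ged Red stained, UV visualized.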

For assay [12], the species on record is Homo sapiens. The experiment in a line: Inhibition of catalytic activity of human topoisomerase 2 assessed as decrease in levels of linear pBR322 DNA trapped by etoposide at 50 uM after 6 mins by agarose gel electrophoresis.
The species named for assay [13] is Homo sapiens. The experiment in a line: Inhibition of human topoisomerase 2-mediated pBR322 DNA relaxation at 10 uM after 30 mins by agarose gel electrophoresis.
Assay [14] concerns DNA. Nature of the assay: Induction of Escherichia coli pBR322 DNA intercalation assessed as transformation of topoisomerase1-relaxed pBR322 DNA in to supercoiled DNA at 50 uM preincubated for 10 mins followed by topoisomerase-1 addition and measured after 30 mins by agarose gel electrophoresis method. The format is nucleic-acid assay. In a few lines: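 Unwinding: pBR322 first relaxed by Topo I in buffer (50 mM Tris-HCl pH 7.5, 50 mM KCl, 10 mM MgCl2, 0.5 mM DTT, 0.1 mM EDTA, 30 μg/mL BSA). 0.1 μg relaxed DNA preincubated with compound 10 min at room temperature, then Topo I (1 U) added, 30 min at 37 °C. Phenol-chloroform stop, SDS/EDTA added, agarose electrophoresis in TAE, UV imaging.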

Assay [15] has as its system DNA. The experiment in a line: Induction of Escherichia coli pBR322 DNA intercalation assessed as transformation of topoisomerase1-relaxed pBR322 DNA in to supercoiled DNA at 5 uM preincubated for 10 mins followed by topoisomerase-1 addition and measured after 30 mins by agarose gel electrophoresis method. Format: nucleic-acid assay. An outline of the steps:
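0.1 μg relaxed DNA incubated with compound 10 min at room temperature, then Topo I (1 U) added, 37 °C for 30 min. Stopped with phenol-chloroform and SDS/EDTA. Products resolved on agarose gel in TAE and imaged under UV.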

One may read the IC50 as the midpoint of a concentration-inhibition curve. A low value points to higher potency. Turning to `COc1cc([C@@H]2c3cc4c(cc3[C@@H](O[C@@H]3O[C@@H]5CO[C@@H](C)O[C@H]5[C@H](O)[C@H]3O)[C@H]3COC(=O)[C@H]23)OCO4)cc(OC)c1O` [ETOPOSIDE], the inhibition entry in assay [1] and in assay [7] was “Active” throughout. In addition, the IC50 is 28600 nM in assay [2]; 2460 nM in [3]; 580 nM in assay [4]; 13200 nM in assay [5]; 30300 nM in [8]; 1210 nM in assay [9]. Further, the result in assay [6] was Active.

Consider `Cc1ccc(Cn2c(/C=C3\SC(=S)N(CC(=O)O)C3=O)nc3ccccc32)cc1`, for which the outcome in [10] and in assay [14] was inactive. The inhibition result in assay [11] is “inactive”. Moreover, the inhibition entry in assay [12], in [1] and in assay [13] was “Active” each time. Also, the IC50 was found to be 1280 nM in [2]; 3220 nM in [3]; 540 nM in assay [4]; 2640 nM in [5]; 1040 nM in [8]; 960 nM in assay [9].

On to `O=C(O)CN1C(=O)/C(=C/c2nc3ccccc3n2Cc2ccccc2F)SC1=S`, for which the outcome in assay [10] and in [14] was inactive. For the same compound, in [11], the inhibition result is “inactive”. Also, the inhibition result in [12], in [1] and in assay [13] was “Active” throughout. The IC50 in assay [2] amounted to 640 nM; in assay [3], 2670 nM; in [4] it was 210 nM; in assay [5], 1860 nM; in assay [8], 330 nM; in assay [9], 1230 nM.

Regarding `CC[n+]1c(-c2ccccc2)c2cc(N)ccc2c2ccc(N)cc21`, in [15], the result was Active.
